Test results reported in ChEMBL document CHEMBL3867435, “Chemical Constituents of Mangifera indica and Their Antiausterity Activity against the PANC-1 Human Pancreatic Cancer Cell Line” (J Nat Prod, 2016).
Activity calls are given as the source filed them. No cut-off for these calls is given here.

How the values were obtained:
[1] = Cytotoxicity against human PANC1 cells in Dulbecco's modified Eagle medium measured after 24 hrs by WST8 assay; assay type: toxicity, cell-based; conditions: panc-1, 24 h
Summary of the method: (§1)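 PANC-1 (Riken BRC) kept in DMEM + 10% FBS, 37 °C, 5% CO2. Seeded 1.5 × 10^4/well, 24 h in fresh DMEM, washed twice with PBS. Serial dilutions then given in DMEM or in NDM (salts, MEM vitamins, 25 mM HEPES, pH 7.4, no glucose/amino acids/serum) for 24 h. Viability read with 10% WST-8 in DMEM, 3 h, A450, vs control and blank; mean of three wells.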

[2] = (§2) Antiausteritic activity against human PANC1 cells in nutrient-deprived medium measured after 24 hrs by WST8 assay; assay type: functional, PANC-1; summary of the method: as §1
PANC-1 [3] = assay: Induction of cell death in human PANC1 cells in nutrient-deprived medium at 10 uM measured after 24 hrs by acridine orange/ethidium bromide-staining based fluorescence microscopy; assay type: functional
Summary of the method: (§3)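 After 24 h attachment (1.5 × 10^4/well, DMEM or RPMI-1640), cells were PBS-washed twice and exposed 24 h to compound in NDM (NDM alone as control). EB/AO reagent added for 5 min. Imaged at 20× in fluorescent and phase-contrast modes: green (AO) marks live cells, red (EB) marks dead cells.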

PANC-1 [4] = assay: Inhibition of mobility in human PANC1 cells in nutrient-deprived medium at 5 uM measured after 6 hrs by phase contrast microscopic method; assay type: functional, cell-based
Summary of the method: (§4)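 Cells (3.0 × 10^6) plated in 35 mm dishes and attached overnight in complete medium. Washed twice with PBS, then treated at 5 μM in NDM. Held in a stage-top incubator at 37 °C, 5% CO2, with phase-contrast images taken every 5 min for 48 h.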

PANC-1 [5] = assay: Induction of morphological changes in human PANC1 cells in nutrient-deprived medium at 5 uM measured after 6 hrs by phase contrast microscopic method; assay type: functional, cell-based; summary of the method: as §4
PANC-1 [6] = assay: Induction of morphological changes in human PANC1 cells in nutrient-deprived medium at 10 uM measured after 24 hrs by acridine orange/ethidium bromide-staining based fluorescence microscopy; assay type: functional, cell-based; summary of the method: as §3
PANC-1 [7] = assay: as §2; assay type: functional; summary of the method: as §1
PANC-1 [8] = assay: Induction of morphological changes in human PANC1 cells in nutrient-deprived medium assessed as plasma membrane blebbing at 5 uM measured after 9 hrs by phase contrast microscopic method; assay type: functional, cell-based; summary of the method: as §4
[9] = Induction of cell death in human PANC1 cells in nutrient-deprived medium at 5 uM up to 24 hrs by phase contrast microscopic method; assay type: functional, PANC-1
Summary of the method: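 PANC-1 cells from the Riken bank, grown in DMEM with 10% FBS, were plated at 3.0 × 10^6 per 35 mm dish and left to attach overnight in complete medium. After two PBS washes they were treated in nutrient-deprived medium (inorganic salts, 25 mM HEPES pH 7.4, MEM vitamins; no glucose, amino acids or serum). Cells were kept in a stage-top incubator at 37 °C and 5% CO2, with phase-contrast images every 5 min.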

PANC-1 [10] = assay: Induction of cell death in human PANC1 cells in nutrient-deprived medium at 5 uM after 48 hrs by phase contrast microscopic method; assay type: functional, cell-based; summary of the method: as §4

SMILES | Activity [1] | PC50 [2] [µM] | also measured
C=C(CC[C@@H](C)[C@H]1CC[C@@]2(C)[C@@H]3CC[C@H]4C(C)(C)[C@@H](O)CC[C@@]45C[C@@]35CC[C@]12C)C(C)CO (stereo not given in full) | Non-Toxic | >100 | –
COc1cc(O)c(C(=O)c2ccc(O)cc2)c(O)c1[C@@H]1O[C@H](CO)[C@@H](O)[C@H](O)[C@H]1O | Non-Toxic | >100 | –
O=c1c2cc(O)c(O)cc2oc2cc(O)c([C@@H]3O[C@H](CO)[C@@H](O)[C@H](O)[C@H]3O)c(O)c12 [MANGIFERIN] | Non-Toxic | >100 | –
COc1cc(O)c(C(=O)c2ccc(O)cc2)c(O[C@@H]2O[C@H](CO)[C@@H](O)[C@H](O)[C@H]2O)c1 [MAHKOSIDE A] | Non-Toxic | >100 | –
C=C(CC[C@@H](C)[C@H]1CC[C@@]2(C)[C@@H]3CC[C@H]4C(C)(C)[C@H](O)CC[C@@]45C[C@@]35CC[C@]12C)[C@@H](C)C(=O)O | Non-Toxic | 4.8 | Activity (PANC-1 [3]): Active; inhibition (PANC-1 [4]): Active; Activity (PANC-1 [5]): Active; Activity (PANC-1 [6]): Active; Activity (PANC-1 [7]): Dose-dependent effect; Activity (PANC-1 [8]): Active; Activity [9]: >50%; Activity (PANC-1 [10]): Active
C/C(=C\C(O)C[C@@H](C)[C@H]1CC[C@@]2(C)[C@@H]3CC[C@H]4C(C)(C)C(=O)CC[C@@]45C[C@@]35CC[C@]12C)C(=O)O (stereo not given in full) | Non-Toxic | 32.3 | –
COc1cc(C[C@H]2C(=O)OC[C@@H]2Cc2ccc(OC)c(OC)c2)ccc1O [ARCTIGENIN] | – | 0.8 | –
C[C@H](CC/C=C(\CO)C(=O)O)[C@H]1CC[C@@]2(C)[C@@H]3CC[C@H]4C(C)(C)[C@@H](O)CC[C@@]45C[C@@]35CC[C@]12C | Non-Toxic | 52.1 | –
COc1cc(O)c(C(=O)c2ccc(O)cc2)c(O)c1[C@@H]1O[C@H](CO)[C@@H](O)[C@H](O)[C@H]1OC(=O)c1ccc(O)cc1 | Non-Toxic | >100 | –
C/C(=C\C(O)C[C@@H](C)[C@H]1CC[C@@]2(C)[C@@H]3CC[C@H]4C(C)(C)[C@@H](O)CC[C@@]45C[C@@]35CC[C@]12C)C(=O)O (stereo not given in full) | Non-Toxic | >100 | –
O=c1[nH]cc(F)c(=O)[nH]1 [FLUOROURACIL] | – | >200 | –
C=C(CC[C@@H](C)[C@H]1CC[C@@]2(C)[C@@H]3CC[C@H]4C(C)(C)[C@@H](O)CC[C@@]45C[C@@]35CC[C@]12C)[C@@H](C)C(=O)OC | Non-Toxic | >100 | –
C/C(=C\CC[C@@H](C)[C@H]1CC[C@@]2(C)[C@@H]3CC[C@H]4C(C)(C)C(=O)CC[C@@]45C[C@@]35CC[C@]12C)C(=O)O [MANGIFERONIC ACID] | Non-Toxic | >100 | –
C=C(CC[C@@H](C)[C@H]1CC[C@@]2(C)[C@@H]3CC[C@H]4C(C)(C)C(=O)CC[C@@]45C[C@@]35CC[C@]12C)[C@@H](C)C(=O)OC | Non-Toxic | 22.8 | –
C=C(CC[C@@H](C)[C@H]1CC[C@@]2(C)[C@@H]3CC[C@H]4C(C)(C)C(=O)CC[C@@]45C[C@@]35CC[C@]12C)[C@@H](C)C(=O)O | Non-Toxic | 44.2 | –
CCCC/C=C\CCCCCCCCCCCC(=O)O[C@H]1CC[C@]23C[C@]24CC[C@]2(C)[C@@H]([C@H](C)CC/C=C(\C)C(=O)O)CC[C@@]2(C)[C@@H]4CC[C@H]3C1(C)C | Non-Toxic | 69.6 | –
C[C@H](CC/C=C(\CO)C(=O)O)[C@H]1CC[C@@]2(C)[C@@H]3CC[C@H]4C(C)(C)C(=O)CC[C@@]45C[C@@]35CC[C@]12C | Non-Toxic | >100 | –
C/C(=C\CC[C@@H](C)[C@H]1CC[C@@]2(C)[C@@H]3CC[C@H]4C(C)(C)[C@@H](O)CC[C@@]45C[C@@]35CC[C@]12C)C(=O)O [MANGIFEROLIC ACID] | Non-Toxic | >100 | –
C=C(CC[C@@H](C)[C@H]1CC[C@@]2(C)[C@@H]3CC[C@H]4C(C)(C)[C@@H](O)CC[C@@]45C[C@@]35CC[C@]12C)[C@@H](C)C(=O)O | Non-Toxic | >100 | –
C=C(CC[C@@H](C)[C@H]1CC[C@@]2(C)[C@@H]3CC[C@H]4C(C)(C)[C@@H](OC(C)=O)CC[C@@]45C[C@@]35CC[C@]12C)C(C)C(=O)O (stereo not given in full) | Non-Toxic | 11 | Activity (PANC-1 [7]): Dose-dependent effect
Nc1ccn([C@@H]2O[C@H](CO)[C@@H](O)C2(F)F)c(=O)n1 [GEMCITABINE] | – | > 100 | –
COc1cc(O)c(C(=O)c2ccc(O)cc2)c(O)c1 | Non-Toxic | >100 | –
